Laboratory results reported in ChEMBL document CHEMBL4513216, “Probing the Open Global Health Chemical Diversity Library for Multistage-Active Starting Points for Next-Generation Antimalarials” (ACS Infect Dis, 2020).

experiment: Toxicity liver stage against HepG2, at 10uM; type: cell-based; set-up: test concentration 10 uM, cell line HepG2-A16-CD81EGFP; conditions: human, HepG2-A16-CD81EGFP cells; read-out: INHIBITION
In short: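 Uninfected HepG2-A16-CD81EGFP cells, 3 × 10^3 per well, 1536-well, plated on prespotted compound at 10 μM final, parasite-free screening media added to match infected plates; puromycin 10 μM positive, DMSO 0.5% negative; run in parallel with 48 h PbLuc assay at 37 °C, 5% CO2; viability by CellTiter-Glo luminescence, normalized to controls.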

SMILES	cytotoxicity at 10 µM [%]
O=C(COc1ccccc1Cl)N1CCCC(n2ccnc2)C1 (configuration not stated)	-21.9
Cn1cccc1C(=O)N1CCCC1c1ccc(CN2CCOCC2)cn1 (configuration not stated)	1.43
c1cnc2[nH]c(C3CCCNC3)c(CN3CCCOCC3)c2c1 (configuration not stated)	-1.43
Clc1ccc(C2(NCc3noc(C4CC4)n3)CCC2)cc1	5.04
O=C(Cc1cnn(-c2ccccc2)n1)NC(C1CC1)C1CC1	-9.66
COCc1ccc(CN2CCC(O)(Cn3ccc4ncccc43)CC2)o1	4.45
COCCNC(=O)C1CN(Cc2cccnc2)Cc2ccnn2C1 (configuration not stated)	-76.1
COc1cc(CN2CCCC2)ccc1Oc1ncccc1C(F)(F)F	0.96
Cc1cccc(C(=O)NCCCN2CCN(c3ccccc3)CC2)c1	7.67
CC(C)c1nnc(CN(C)Cc2ccccc2-c2ccccc2)o1	5.98
CCc1cc(-c2cc[nH]n2)nc(N2CCCC2)n1	0.255
Cc1ccc(CNC2(Cc3cc(-c4ccccc4)on3)COC2)o1	-3.24
CC(=O)N1CCC(c2cncc(N3CCCC(O)C3)n2)CC1 (configuration not stated)	-1.47
CCC(=O)c1ccc(OCC(=O)N2CCNCC2C(=O)NC2CC2)cc1 (configuration not stated)	-3.28
Cn1cc(CNCCC(=O)NCc2ccccc2)c(-c2cccnc2)n1	-2.19
CN1CC(=O)N(c2ccsc2)CC12CCN(C(=O)c1ccccc1)C2 (configuration not stated)	-0.516
CC(=O)Nc1sccc1C(=O)C(C)(C)C	-44.7
Cn1ccc(C(=O)N2CCC3(CCN3c3ncccn3)C2)n1 (configuration not stated)	9.41
CCc1nc(C2CCCN2CCc2cccs2)no1 (configuration not stated)	-108
Cc1ccnc(N2CCC(OCCN3CCCCC3)C2)n1 (configuration not stated)	-49.4
Cc1cc(C(=O)N2CCCCC2C)ccc1NCC(=O)N1CCOCC1 (configuration not stated)	4.08

SMILES	cytotoxicity at 10 µM [%]
O=C(NCC1CCN(CCc2ccccc2)C1)c1cc(Cl)c[nH]1 (configuration not stated)	10
CC(=O)N1CC(C)CN(C(=O)c2cccnc2C)c2ccccc21 (configuration not stated)	6.45
Cc1ccc(N2CC3(COCCN(Cc4ccncc4)C3)OCC2=O)s1 (configuration not stated)	8.59
Cc1ccc(Oc2ncccc2CNC2CCSCC2)cn1	-8.22
Cc1nc(-c2ccccc2)cc(C2CCNCC2)n1	3.78
COc1ccccc1CN1C[C@@H]2CN(C(C)=O)CCO[C@@H]2C1	-102
O=C(CCn1ncc2ccccc21)N1CCCC(Cc2cccnc2)C1 (configuration not stated)	-1.83
CN(C)C(=O)COC[C@]12COC[C@H]1CN(CC1CCC1)C2	-6.07
CN(Cc1nc(Cc2cccc(F)c2)no1)C1CCOCC1	2.79
CC(C)(C)OC(=O)N1CC(CC(=O)NCc2ccsc2)C1	5.18
CC(C)(C)c1nc(C(C)(C)NC(=O)C2CC(=O)N(CC3CC3)C2)no1 (configuration not stated)	-5.4
CC1(C)CNC(=O)c2nc(-c3ccccc3)[nH]c2C1	-7.28
Cc1cc(N2CCC(C(=O)N(C)C)CC2)nc(-c2ccncc2)n1	-17.1
COc1cc(CNCC(O)c2ccccc2F)cc2c1OCO2 (configuration not stated)	-5.53
Cc1nn(C)c(Cl)c1CNCCOc1ccc2c(c1)OCO2	1.52
COc1ccc(C)cc1NC(=O)c1c(C)cn(C)c1CC(=O)O	-0.713
c1c(CN2CCCC2)nc2n1CCNC2	9.94
N#Cc1ccc(CNCC2CCN(CCO)CC2)cc1	-9.7
Cc1ncsc1CN(C)C(=O)CC1CCOc2ccccc21 (configuration not stated)	20.2
CC(C)(C)c1ncc(C(=O)NCCNC(=O)c2ccccc2)s1	-8.08
COC(=O)C(NC(=O)c1ccc(N(C)C)nc1)c1ccccc1 (configuration not stated)	4.15

SMILES	cytotoxicity at 10 µM [%]
O=C(CCC(=O)N1CCC(c2noc3cc(F)ccc23)CC1)NC1CC1	5.09
c1cc2c(cc1-c1noc3c1CN(C1CCSCC1)CC3)OCO2	5.51
CCNC(=O)N(C)Cc1ccc(SC)c(OC)c1	-13.1
Cn1c(C(=O)NS(C)(=O)=O)ccc1-c1ccccc1	-6.85
Cc1nc2c(c(NC3CC3)n1)CCN(C(=O)C(C)(C)O)CC2	4.24
O=C1N(c2ccccc2)C[C@H]2CN(C3CCC3)CCN12	6.09
COc1ccc(N2CCN(CC(O)c3ccc(C)cc3C)CC2)cc1 (configuration not stated)	11.8
c1cncc(CN2CCc3ncnc(C4CC4)c3CC2)c1	-129
CC1CCc2nn(CCNC(=O)Cc3ccc(F)cc3)c(=O)cc2C1 (configuration not stated)	7.61
Cc1ccc(N2CCCc3sc(C(=O)NCc4ccc(C)o4)nc32)nn1	4.93
Cc1nnc(SCCCNc2cc(C3CC3)ncn2)s1	19.8
CCc1nc(N)sc1C(=O)N1CCCC(COc2cccc(C)c2)C1 (configuration not stated)	-140
Cc1cc(F)c(S(=O)(=O)NCc2ccnc(N(C)C)n2)cc1F	-156
c1coc(CN2CCCC3(COCCN(Cc4c[nH]nn4)C3)C2)c1 (configuration not stated)	-12.2
O=C(C1=CCCC1)N1C[C@@H]2COC[C@]2(COCC2CC2)C1	-96.2
OCC(O)CSCc1cn(-c2ccc(Cl)c(Cl)c2)nn1 (configuration not stated)	8.55
O=C(C1NCCc2[nH]cnc21)N1CCC2(C=Cc3ccccc32)CC1 (configuration not stated)	5.19
CN(C)C(=O)n1c(C(=O)NC(C)(C)CO)cc2c1c1ccccc1n2C	-76.2
CC(C)c1nccn1C1CCCN(C(=O)c2ccc3c(c2)OCO3)C1 (configuration not stated)	4.28
O=C1[C@H]2CN(Cc3ccccc3)C[C@H]2CN1c1cncnc1	-4.53
CCc1nnc2n1CCN(Cc1nc(-c3ccoc3)no1)C2	-4.1

SMILES	cytotoxicity at 10 µM [%]
Cc1cc(C)c(S(=O)(=O)Nc2ccccc2CC(F)(F)F)cc1C(=O)O	-1.47
CC(=O)N1CCC(c2ncc(C(=O)Nc3ccc(F)cc3)c(C)n2)CC1	7.29
COc1ccc(C(=O)NCC(c2cccn2C)N2CCCC2)cc1OC (configuration not stated)	6.86
Cc1ccc(C)c(-n2ccc3nc(N4CCCC4)ncc3c2=O)c1	18.6
COCCCN(C)[C@@H]1c2ccccc2C2(CCNCC2)[C@H]1O	1.73
CCOCCC(=O)NCC1COc2c(cccc2OC)C1 (configuration not stated)	-142
CCc1nc(CCNC(=O)Nc2ccc(C(=O)NC)cc2C)cs1	27.7
CN(C)CC(=O)N1CCc2ncnc(-c3cncnc3)c2CC1	-2.42
O=C(O)c1ccc(S(=O)(=O)Nc2ccccc2F)c(F)c1	5.51
O=C(CCn1cnc2cc(F)c(F)cc21)N1CCN2CCCCC2C1 (configuration not stated)	-12.3
O=C(COCc1nc(-c2ccncc2)no1)N1CCCCC1	5.4
Cn1cc(C2CCCN2CC(=O)N(CCC#N)Cc2ccco2)cn1 (configuration not stated)	-6.18
CC(=O)N1CCC(N2CCN3C(=O)N(Cc4ccccn4)C[C@H]3C2)CC1	2.26
CC(C)N(C)Cc1cc(=O)n2c(n1)CN(C(=O)c1cnccn1)CCC2	-3.02
O=C(O)c1cc(S(=O)(=O)Nc2ccccc2)cc2c1OCCO2	-9.26
CN1CCN(C(=O)N2CCCC2)Cc2cccnc21	-3.66
CN(C)CCN(Cc1ccc(C#N)cc1)C(=O)c1ccn(C)c(=O)c1	16.8
CCOC(CC)C(=O)NCCC(=O)N1CCN(c2ncccn2)CC1 (configuration not stated)	-3.91
C/C(NC(=O)c1cccs1)=C1\C(=O)C[C@@H]2[C@H]1C2(C)C	-1.18
